Assay outcomes: PubChem BioAssay, Broad Institute
This is a sample that favours compounds with a hit; in the whole collection about 3.4% have one here.
E-sel inducer: E-selectin induction on HUVECs; P16581; HUVEC E-selectin immunofluorescence imaging; normalized: neutral wells 0, TNF-alpha wells 100; activation, % at 7.58 µM; 260,000 tested, 0.37% active;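 active means mean E-selectin-positive cell signal at least 10% of the positive control, reached in at least 60% of replicates, without over 20% cell loss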
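Test system: HUVEC; input: 3,000 HUVEC/well; measured by: immunofluorescence imaging; read-out: % PE-positive cells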
S100A4 inh HTS: S100A4-myosin IIA interaction inhibition | S100A4/TAMRA-MyoIIA peptide fluorescence polarization | P26447 | inhibition, % at 10.7 µM | 360,000 tested, 0.14% active;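 active means mean inhibition of at least 70% across replicates, with every replicate also reaching that level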
Target sequence (P26447 whole entry, looked up): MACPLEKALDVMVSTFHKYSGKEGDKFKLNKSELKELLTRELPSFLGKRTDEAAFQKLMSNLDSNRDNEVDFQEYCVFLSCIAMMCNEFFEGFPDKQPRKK
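Test system: S100A4 monomer protein; Medium: HEPES pH 7.2 with CaCl2, KCl, NaCl, DTT, Triton; Probe or stimulus: TAMRA-labelled myosin IIA heavy-chain peptide probe, 5 nM; Doses: one dose per compound; Times: polarization read 5 min after assay mix addition, stable 5–60 min; Benchmarks: neutral control DMSO, positive control TFP.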
Ecoli rRNA inh: inhibitors of bacterial rRNA selective over humanized ribosomes. 350,000 tested, 1.6% active. E. coli WT GFP vs humanized-ribosome RFP mutants, fluorescence, 24 h; active compounds read low; DMSO median 0, no signal -100. GFP signal change (wild-type ribosome), % (concentration not given with the values);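 active means significant combined selectivity score with lowered wild-type GFP, culture density cut under 30%, mutant RFP and density less affected; inactive means any of these conditions unmet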
AF4-AF9 inh: MLL-AF4/AF9 protein interaction inhibition; AlphaScreen, biotin-AF4 peptide binding to FLAG-AF9; inhibition, % at 10 µM; 350,000 tested, 0.47% active;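 active means every replicate reaching a set inhibition limit, whatever the replicate mean, cut at about 25% in these data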;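 further: 0% = plate neutral control median and 100% = total signal loss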
SIRT5 inh: sirtuin-5 (human) deacylase inhibition; Q9NXA8; Purified SirT5, succinyl-peptide AMC, trypsin-coupled fluorescence; inhibition, % at 15 µM; 330,000 tested, 1.1% active; AID 652115; in the data active means inhibition above about 15%
Target sequence (Q9NXA8 whole entry, looked up): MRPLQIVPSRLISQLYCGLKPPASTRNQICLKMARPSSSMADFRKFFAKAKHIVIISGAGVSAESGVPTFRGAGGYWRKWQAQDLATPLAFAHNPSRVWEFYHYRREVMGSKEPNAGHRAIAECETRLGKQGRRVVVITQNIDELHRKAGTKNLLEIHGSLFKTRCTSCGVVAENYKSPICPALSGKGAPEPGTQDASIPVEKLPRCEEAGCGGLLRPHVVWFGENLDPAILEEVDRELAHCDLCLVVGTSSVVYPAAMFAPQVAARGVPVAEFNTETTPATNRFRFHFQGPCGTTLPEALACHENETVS
ERAP1 HTS inh: inhibitors of human ERAP1 aminopeptidase; AID 652197; inhibition, % at 10.7 µM; 340,000 tested, 0.15% active; recombinant ERAP1, Leu-AMC fluorescence, 60 min;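 active means mean replicate inhibition of at least 30%, or all replicates individually reaching that 30% level; inactive means mean below 30% and not every replicate reaching it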;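 further: 0% = neutral control wells and 100% = L-leucinethiol positive control wells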
Numbers without * were called inactive; . = no result shown; ! = not active in a repeat.

SMILES | E-sel inducer | S100A4 inh HTS | Ecoli rRNA inh | AF4-AF9 inh | SIRT5 inh | ERAP1 HTS inh
C[C@@H]1CCCCO[C@@H](CN(C)S(=O)(=O)c2cccs2)[C@H](C)CN([C@H](C)CO)C(=O)c2cc(NC(=O)NC3CCCCC3)ccc2O1 | 0.0 | . | -3.1 | . | . | .
O=S(=O)(Nc1nc2ccccc2nc1NCC1CCCO1)c1cc(Cl)ccc1Cl (centres undefined) | -0.3 | 2.1 | -27.4* | 9.6 | 1.5 | .
O=C(NCC[C@@H]1CC[C@@H](NS(=O)(=O)c2ccccc2)[C@@H](CO)O1)c1cc(Cl)cc(Cl)c1 | -0.1 | 5.3 | -16.4*! | 0.9 | 2.3 | -0.7
CN1C(=O)c2cc(NC(=O)c3cccs3)ccc2OC[C@H]2O[C@H](CC(=O)N3CCOCC3)CC[C@H]21 | 0.0 | 8.2 | 2.0 | 1.5 | 1.8 | 1.4
CC(C)NC(=O)N(C)C[C@@H]1Oc2cc(C#CC(C)(C)O)ccc2S(=O)(=O)N([C@@H](C)CO)C[C@H]1C | -2.4 | . | -1.6 | -2.3 | -3.5 | .
C[C@@H]1CCCCO[C@@H](CN(C)S(=O)(=O)c2cccs2)[C@H](C)CN([C@@H](C)CO)C(=O)c2cc(NC(=O)CCCN(C)C)ccc2O1 | -0.2 | 5.3 | -1.9 | 1.0 | -3.8 | 1.2
COc1ccc(S(=O)(=O)N(C)C[C@H]2OCCCC[C@H](C)Oc3ccc(NS(C)(=O)=O)cc3C(=O)N([C@@H](C)CO)C[C@H]2C)cc1 | 0.4 | 1.7 | -3.7 | 0.8 | -4.4 | -0.8
COc1cccc(-c2ccc([C@@H]3[C@H]4CN(CC5CCOCC5)CCCCN4[C@H]3CO)cc2)c1 | . | -30.3 | . | 4.6 | -5.2 | -2.5
O=C1CN(S(=O)(=O)Cc2ccccc2)C[C@H]2[C@@H](c3ccc(C#CCC4CCCC4)cc3)[C@@H](CO)N12 | -0.6 | 2.0 | 4.7 | -1.6 | 15.5* | 1.6
Nc1c(C=C2C=CC(=O)C=C2)c(=O)nc2sc(CC(=O)N3CCOCC3)nn12 | -0.4 | -5.3 | 5.6 | -1.3 | 22.7* | 3.5
COc1ccc(C2C(C(C)=O)=C(O)C(=O)N2c2ccc(C)cc2)cc1 (centres undefined) | 0.0 | -4.9 | -24.0* | -3.0 | -0.1 | 0.5
CN(C)S(=O)(=O)Nc1cc(Cl)cc(Cl)c1 | . | 2.0 | -36.9* | -3.9 | 2.6 | 1.2
C[C@@H]1CCCCO[C@@H](CN(C)Cc2ccc(C(=O)O)cc2)[C@@H](C)CN([C@@H](C)CO)C(=O)c2cc(NS(=O)(=O)c3ccccc3)ccc2O1 | 0.1 | . | 3.3 | . | . | .
O=C(COC(=O)/C=C/c1ccc(F)cc1)Nc1ccc(Cl)cn1 | . | -4.0 | -0.3 | -8.3 | -4.4 | -2.5
COc1ccccc1/C=C/C=N/NC(=O)Cc1cccn1C | . | 2.9 | 2.6 | 55.6* | 2.4 | 1.1
Cn1c(CCC(=O)Nc2ccc(S(C)(=O)=O)cc2)nc2cc(S(=O)(=O)N3CCOCC3)ccc21 | -0.2 | 0.1 | 12.2 | -1.1 | 4.8 | 3.4
CCOc1ccc(/C=N/NC(=O)c2cc(-c3cccn3C)n[nH]2)cc1 | . | -2.9 | -26.1* | 3.5 | -1.7 | 11.7
NNC(=O)c1ccc(COc2ccc3c(c2)CCC3)cc1 | -3.1 | 2.0 | -26.4* | 12.3 | -0.9 | -3.9
CN(C)C(=S)Nc1cccc(-c2n[nH]c(=S)o2)c1 | 1.0 | -0.1 | 10.3 | -0.9 | -3.4 | -12.9
C[C@H]1CCCCO[C@H](CN(C)C(=O)c2ccccc2)[C@@H](C)CN([C@@H](C)CO)C(=O)c2cc(NC(=O)NC3CCCCC3)ccc2O1 | 0.0 | 113.9* | -3.0 | 0.2 | 7.0 | -4.0
COc1ccc2c3c([nH]c2c1)[C@H](CO)N(C(=O)NC(C)C)CC31CN(C(=O)c2ccccn2)C1 | . | . | 0.4 | . | . | .
O=C(C[C@H]1C[C@H](C(=O)N2CCOCC2)[C@@]2(CCC3CCCC3)c3[nH]c4cc(-c5ccco5)ccc4c3CCN2C1=O)NCCc1ccccn1 | . | -4.6 | 4.2 | 4.6 | -1.6 | .
Cc1ccc(C)c(CN2CCC(n3nccc3NC(=O)CCCc3ccccc3)CC2)c1 | . | -2.1 | -26.6* | 2.9 | 2.7 | 1.7
CCOc1ccccc1NC(=O)NNC(=O)c1ccc2ccccc2c1 | -0.1 | 0.2 | 0.1 | -10.7 | 0.5 | 1.4
O=C(CN1c2ccccc2Sc2ccccc21)NNC(=S)Nc1ccc(Cl)cc1 | 2.1 | 42.2 | -47.7* | -2.1 | 0.7 | -1.6
SMILES | E-sel inducer | S100A4 inh HTS | Ecoli rRNA inh | AF4-AF9 inh | SIRT5 inh | ERAP1 HTS inh
O=C(O)[C@H]1CCCN1C(=O)c1ccccc1N1C(=O)[C@@H]2Cc3c([nH]c4ccccc34)C(c3cccc(Cl)c3)N2C1=O (some centres undefined) | . | 2.2 | -33.0 | 2.1 | 4.2 | 7.7
O=C(Nc1cccc(Cl)c1)N1C[C@@H]2[C@H](c3ccccc31)[C@H](CO)N2C(=O)c1cccnc1 | -0.1 | . | -20.5* | . | . | .
CCOC(=O)CSc1nc2cc(OCC)ccc2cc1C#N | . | -3.0 | -0.8 | . | 21.0* | -2.3
C[C@H]1CN([C@@H](C)CO)C(=O)CCCn2cc(nn2)CO[C@H]1CN(C)Cc1ccccc1 | -0.1 | -35.0 | -1.7 | 0.1 | 25.3* | -2.1
C[C@@H]1CN([C@@H](C)CO)C(=O)c2cc(NC(=O)C3CCCCC3)ccc2O[C@H]1CN(C)Cc1ccc(Oc2ccccc2)cc1 | -0.5 | . | 0.4 | . | . | .
CO[C@H]1CN(C)C(=O)c2ccc(NC(=O)CC(F)(F)F)cc2OC[C@H](C)N(C(=O)C2CCOCC2)C[C@@H]1C | -0.2 | -17.8 | 2.5 | -0.3 | -0.8 | 4.4
O=C1N[C@H](Cc2ccccc2)COCc2cnnn2CC[C@@H]1Cc1cccc(Cl)c1 | . | . | 0.4 | . | . | .
COc1ccc(NS(=O)(=O)c2cc([N+](=O)[O-])ccc2NN=Cc2ccccc2OCC(=O)O)cc1 | 0.1 | -0.8 | -32.3* | 7.3 | -1.7 | 4.5
C[C@@H]1CN([C@H](C)CO)C(=O)CCCn2cc(nn2)CO[C@H]1CN(C)Cc1cccc(O)c1 | -0.2 | -5.3 | 0.8 | -0.3 | -1.0 | 3.0
COc1ccc(CNc2nc(=S)[nH]c3cc(OC)c(OC)cc23)cc1 | 0.3 | -2.3 | 6.0 | -4.4 | -2.5 | 0.8
CCC(=O)N(C)C[C@H]1Oc2ncc(Br)cc2C(=O)N([C@@H](C)CO)C[C@@H]1C | 72.6* | -1.8 | 4.4 | -2.3 | 1.7 | -2.6
C[C@@H]1CN([C@@H](C)CO)C(=O)c2cc(NS(=O)(=O)c3ccc(F)cc3)ccc2O[C@@H](C)CCCCO[C@@H]1CN(C)S(=O)(=O)c1ccc(Cl)cc1 | . | 8.3 | 1.0 | -0.7 | 24.9* | 3.9
COc1ccc(-c2nc(N=Nc3ccc(O)cc3)n[nH]2)cc1 | -0.5 | 2.0 | -27.0* | 7.8 | 6.8 | 3.0
CN(C)C(=O)c1cccc(-c2ccc(C3[C@@H]4CN(C(=O)Cc5ccccc5)C[C@H]3N4)cc2)c1 (some centres undefined) | 0.2 | . | -1.3 | . | . | .
